Reference: paper PMC8598261 (European Journal of Medicinal Chemistry, 2021)

Key:
caspase-1 = target: T1, caspase-1 (Homo sapiens, UniProt P29466); experiment: Caspase-1 inhibition assay, cleavage of fluorogenic substrate YVAD-AFC; type: biochemical; conditions: for remaining activity at 100 µM: read-out: Enzyme activity (% at 100 μM)
T1 sequence (P29466 120-297 limits assumed): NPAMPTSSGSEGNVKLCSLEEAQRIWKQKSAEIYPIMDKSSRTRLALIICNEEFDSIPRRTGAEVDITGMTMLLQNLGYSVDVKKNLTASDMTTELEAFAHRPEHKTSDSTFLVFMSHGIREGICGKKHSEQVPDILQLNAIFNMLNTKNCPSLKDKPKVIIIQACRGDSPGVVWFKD
T1 sequence (P29466 317-404 limits assumed): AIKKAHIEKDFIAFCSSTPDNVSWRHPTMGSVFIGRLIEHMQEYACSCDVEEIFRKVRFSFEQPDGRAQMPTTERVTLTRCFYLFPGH
Summary of the method: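 Fluorogenic caspase-1 assay: cleavage of YVAD-AFC releases free AFC, followed as a time course of fluorescence increase (Ex/Em 400/505 nm) and compared with an untreated control. Test compounds were run as 10-dose, 3-fold serial dilutions starting at 100 μM or 10 μM to give IC50. Residual activity at 100 μM is reported as % enzyme activity.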

U937 cells = experiment: U937 cell growth inhibition / cell viability by MTT assay; type: cell-based, human; conditions: lowest concentrations (range 1 nM to 100 μM), 48 h
Summary of the method: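 Human U937 cells were grown in RPMI 1640 with 10% FBS, penicillin and streptomycin at 37 °C in 5% CO2. They were seeded at 10000 cells/well and exposed to test compound at 1 nM–100 μM for 48 h, with matched DMSO-only controls. MTT (0.1 mg/well) was added for 4 h at 37 °C, then cells were lysed and A595 read. Viability is % of control (100%), mean of three independent experiments.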

SMILES: O=C(O)C[C@@H](O)CNC(c1ccccc1)c1nnnn1CCCC(=O)N1CCc2ccccc2C1 (mixture of isomers) [(3R)5 ag, Sodium (3R)-4-(((1-(4-(3,4-dihydroisoquinolin-2(1H)-yl)-4-oxobutyl)-1H-tetrazol-5-yl)(phenyl)methyl)amino)-3-hydroxybutanoate]
- IC50 (caspase-1): 53.5 µM
- remaining activity at 100 µM (caspase-1): 40.5%

SMILES: CC(C)(C)CC(NC[C@H](O)CC(=O)O)c1nnnn1CCCC(=O)N1CCc2ccccc2C1 (mixture of isomers) [(3R)5ae, Sodium (3R)-4-((1-(1-(4-(3,4-dihydroisoquinolin-2(1H)-yl)-4-oxobutyl)-1H-tetrazol-5-yl)-3,3-dimethylbutyl)amino)-3-hydroxybutanoate]
- IC50 (caspase-1): 12.2 µM
- remaining activity at 100 µM (caspase-1): 9.71%

SMILES: O=C(O)C[C@@H](O)CNC(c1cccs1)c1nnnn1CCCC(=O)N1CCc2ccccc2C1 (mixture of isomers) [(3R)5ah, Sodium (3R)-4-(((1-(4-(3,4-dihydroisoquinolin-2(1H)-yl)-4-oxobutyl)-1H-tetrazol-5-yl)(thiophen-2-yl)methyl)amino)-3-hydroxybutanoate]
- IC50 (caspase-1): 32.6 µM
- remaining activity at 100 µM (caspase-1): 29%

SMILES: O=C(O)C[C@@H](O)CNC(c1cccs1)c1nnnn1CCCC(=O)NCc1ccccc1 (mixture of isomers) [(3R)5bf, Sodium (3R)-4-(((1-(4-(benzylamino)-4-oxobutyl)-1H-tetrazol-5-yl)(thiophen-2-yl)methyl)amino)-3-hydroxybutanoate]
- IC50 (caspase-1): 77.8 µM
- remaining activity at 100 µM (caspase-1): 49.6%

SMILES: CC(C)(C)CC(c1nnnn1CCCC(=O)N1CCc2ccccc2C1)N(Cc1ccccc1)C[C@H](O)CC(=O)O (mixture of isomers) [(3R)16ac, Sodium (3R)-4-((1-(1-(4-(3,4-dihydroisoquinolin-2(1H)-yl)-4-oxobutyl)-1H-tetrazol-5-yl)-3,3-dimethylbutyl)(benzyl)amino)-3-hydroxybutanoate]
- IC50 (caspase-1): 15 µM
- remaining activity at 100 µM (caspase-1): 4.45%

SMILES: O=C(O)C[C@H](O)CNC(c1ccccc1)c1nnnn1CCCC(=O)N1CCc2ccccc2C1 (mixture of isomers) [(3S)5 ag, Sodium (3S)-4-(((1-(4-(3,4-dihydroisoquinolin-2(1H)-yl)-4-oxobutyl)-1H-tetrazol-5-yl)(phenyl)methyl)amino)-3-hydroxybutanoate]
- IC50 (caspase-1): 68 µM
- remaining activity at 100 µM (caspase-1): 48.6%

SMILES: O=C(O)C[C@H](O)CNC(c1cccs1)c1nnnn1CCCC(=O)N1CCc2ccccc2C1 (mixture of isomers) [(3S)5ah, Sodium (3S)-4-(((1-(4-(3,4-dihydroisoquinolin-2(1H)-yl)-4-oxobutyl)-1H-tetrazol-5-yl)(thiophen-2-yl)methyl)amino)-3-hydroxybutanoate]
- IC50 (caspase-1): 51.4 µM
- remaining activity at 100 µM (caspase-1): 37.2%

SMILES: CC(NCC(O)CC(=O)O)c1nnnn1CCCC(=O)N1CCc2ccccc2C1 (centres unmarked) [5aa, Sodium 4-((1-(1-(4-(3,4-dihydroisoquinolin-2(1H)-yl)-4-oxobutyl)-1H-tetrazol-5-yl)ethyl)amino)-3-hydrxybutanoate]
- remaining activity at 100 µM (caspase-1): > 96.7%

SMILES: CC(C)(C)CC(NCC(O)CC(=O)[O-])c1nnnn1CCCC(=O)N1CCc2ccccc2C1.[Na+] (centres unmarked) [5ae, Sodium-4-((1-(1-(4-(3,4-dihydroisoquinolin-2(1H)-yl)-4-oxobutyl)-1H-tetrazol-5-yl)-3,3-dimethylbutyl)amino)-3-hydroxybutanoate]
- cytotoxic effect (U937 cells): low or is not significant

SMILES: CC(NCC(O)CC(=O)O)c1nnnn1CCCC(=O)NCc1ccccc1 (centres unmarked) [5ba, Sodium 4-((1-(1-(4-(benzylamino)-4-oxobutyl)-1H-tetrazol-5-yl)ethyl)amino)-3-hydroxybutanoate]
- remaining activity at 100 µM (caspase-1): > 96.7%

SMILES: CC(C)C(NCC(O)CC(=O)O)c1nnnn1CCCC(=O)NCc1ccccc1 (centres unmarked) [5bb, Sodium 4-((1-(1-(4-(benzylamino)-4-oxobutyl)-1H-tetrazol-5-yl)-2-methylpropyl)amino)-3-hydroxybutanoate]
- remaining activity at 100 µM (caspase-1): > 96.7%

SMILES: O=C(O)CC(O)CNC(c1ccccc1)c1nnnn1CCCC(=O)NCc1ccccc1 (centres unmarked) [5be, Sodium 4-(((1-(4-(benzylamino)-4-oxobutyl)-1H-tetrazol-5-yl)(phenyl)methyl)amino)-3-hydroxybutanoate]
- remaining activity at 100 µM (caspase-1): > 96.7%

SMILES: O=C(O)CC(O)CNC(c1cccs1)c1nnnn1CCCC(=O)NCc1ccccc1 (centres unmarked) [5bf, Sodium 4-(((1-(4-(benzylamino)-4-oxobutyl)-1H-tetrazol-5-yl)(thiophen-2-yl)methyl)amino)-3-hydroxybutanoate]
- remaining activity at 100 µM (caspase-1): > 96.7%

SMILES: COc1cc2c(cc1OC)CN(C(=O)CCCn1nnnc1C(NCC(O)CC(=O)O)C(C)C)CC2 (centres unmarked) [5ca, Sodium 4-((1-(1-(4-(6,7-dimethoxy-3,4-dihydroisoquinolin-2(1H)-yl)-4-oxobutyl)-1H-tetrazol-5-yl)-2-methylpropyl)amino)-3-hydroxybutanoate]
- remaining activity at 100 µM (caspase-1): > 96.7%

SMILES: COc1cc2c(cc1OC)CN(C(=O)CCCn1nnnc1C(NCC(O)CC(=O)O)c1cccs1)CC2 (centres unmarked) [5ce, Sodium 4-(((1-(4-(6,7-dimethoxy-3,4-dihydroisoquinolin-2(1H)-yl)-4-oxobutyl)-1H-tetrazol-5-yl)(thiophen-2-yl)methyl)amino)-3-hydroxybutanoate]
- remaining activity at 100 µM (caspase-1): > 96.7%

SMILES: CC(C)CC(c1nnnn1CCCC(=O)N1CCc2ccccc2C1)N(Cc1ccccc1)CC(O)CC(=O)[O-].[Na+] (centres unmarked) [16aa, Sodium 4-(benzyl(1-(1-(4-(3,4-dihydroisoquinolin-2(1H)-yl)-4-oxobutyl)-1H-tetrazol-5-yl)-3-methylbutyl)amino)-3-hydroxybutanoate]
- cytotoxic effect (U937 cells): low or is not significant
